Experimental data collected from several papers.
CYP1A2: Cytochrome P450 1A2 (CYP1A2, Homo sapiens, UniProt P05177)

COC(=O)N[C@H](C(=O)N1CCC[C@H]1c1nc(-c2ccc3c(c2)O[C@@H](c2ccccc2)n2c-3cc3cc(-c4c[nH]c([C@@H]5CCCN5C(=O)[C@@H](NC(=O)OC)C(C)C)n4)ccc32)c[nH]1)C(C)C — CC50 (BHK-21; cell growth or viability, CCK-8; 48 h): > 600 µM
CC(=O)O[C@H]1[C@H](O[C@H]2CC[C@]34C[C@]35CC[C@]3(C)[C@@H]([C@@]6(C)CC[C@@H](C(C)(C)O)O6)[C@@H](O)C[C@@]3(C)[C@@H]5C[C@H](O[C@@H]3O[C@H](CO)[C@@H](O)[C@H](O)[C@H]3O)[C@H]4C2(C)C)OC[C@@H](O)[C@@H]1O — IC50 (CYP1A2; enzyme activity, inhibitor; human, liver microsomes): > 200 µM
NS(=O)(=O)c1ccc(-c2ccc(Nc3ccncc3)cc2)cc1 — viability (BHK-21; cell growth or viability, MTT; 100 µM): 76%
COc1ccc2c(c1)CN(C(=O)CCN1CCC(Cc3ccccc3)CC1)CC[S@@+]2[O-] — Vd (male human, plasma; intravenous, 0.15 mg/kg, healthy volunteers): 86.7 L
C#CCC(Cc1cnc2nc(N)nc(N)c2n1)c1ccc(C(=O)N[C@@H](CCC(=O)O)C(=O)O)cc1 (some centres unmarked) — CC50 (BHK-21; cell growth or viability, CCK-8; 48 h): 104 µM
C[C@@H](Oc1ccc(S(C)(=O)=O)cc1C(=O)N1C[C@@H]2C[C@]2(c2cc(C(F)(F)F)on2)C1)C(F)(F)F — Vd/F (human, plasma; oral, 10 mg, single dose, fasted): 273 L
N#Cc1cccc(-c2ccc3ncc(-c4cc(F)cc(F)c4)c(N4CCC(N)CC4)c3c2)c1O — Vd/F (human, plasma; oral, 20 mg, single dose): 300 L
CC(=O)O[C@@H]1[C@@H](O)[C@H](O[C@H]2CC[C@]34C[C@]35CC[C@]3(C)[C@@H]([C@@]6(C)CC[C@@H](C(C)(C)O)O6)[C@@H](O)C[C@@]3(C)[C@@H]5C[C@H](O[C@@H]3O[C@H](CO)[C@@H](O)[C@H](O)[C@H]3O)[C@H]4C2(C)C)OC[C@H]1O — IC50 (CYP1A2; enzyme activity, inhibitor; human, liver microsomes): > 200 µM
NS(=O)(=O)c1ccc(-c2ccc(Nc3ccc(F)c(Cl)c3)cc2)cc1 — viability (BHK-21; cell growth or viability, MTT; 100 µM): 75%
OC[C@H]1O[C@@H](c2cc(Cc3ccc(C4CC4)cc3)c(Cl)c3c2CCO3)[C@H](O)[C@@H](O)[C@@H]1O — Vd/F (human, plasma; oral, 0.3 mg, single dose, fasted): 167 L
O=C1C(=O)c2cccnc2-c2ncccc21.O=C1C(=O)c2cccnc2-c2ncccc21.O=C1C(=O)c2cccnc2-c2ncccc21.[Cu+2].[O-][Cl+3]([O-])([O-])[O-].[O-][Cl+3]([O-])([O-])[O-] — CC50 (Vero; cell growth or viability, MTT; 72 h): > 200 µM
CN(C)C(=O)c1cc2cnc(Nc3ccc(-c4ccc5c(=O)cc(N6CCOCC6)oc5c4)cc3)nc2n1C1CCCC1.Cl — Cmax (BALB/c mouse, plasma; oral, 20 mg/kg): 3300 ng/mL
CCCSc1ccc2nc(NC(=O)OC)[nH]c2c1 — CC50 (Vero; cell growth or viability, MTT; 72 h): > 200 µM
CC[C@H](C)[C@@H]([C@@H](CC(=O)N1CCC[C@H]1[C@H](OC)[C@@H](C)C(=O)N[C@@H](Cc1ccccc1)C(=O)NCCCO)OC)N(C)C(=O)[C@@H](NC(=O)[C@H](C(C)C)N(C)C)C(C)C — IC50 (Cytochrome P450 3A4 (CYP3A4, Homo sapiens, UniProt P08684); enzyme activity, inhibitor; human, liver microsomes): 43.6 µM
